ChEMBL document CHEMBL1133633, “Anti-Helicobacter pylori agents. 4. 2-(Substituted guanidino)-4-phenylthiazoles and some structurally rigid derivatives” (2000)
Converted amounts (≈) assume the structure as drawn.

Columns and labels:
Helicobacter pylori [1] = experiment: The lowest drug concentration that inhibited macroscopic colonial growth against Helicobacter pylori.; assay type: functional
Summary of the method: (§1)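 Agar dilution. Strains were precultured 3 days at 37 °C on Brucella agar with 3% horse serum and 2% starch, then suspended in buffered saline to McFarland No. 1. A 10²-fold dilution was spotted by multipoint replicator onto Brucella agar with 7% lysed horse blood carrying serial 2-fold drug dilutions. Plates were incubated 3 days at 37 °C under 10% CO₂. MIC is the lowest concentration preventing macroscopic colonial growth. Mean and range come from 10 strains: 8001, 8003, 8004, 8007, 8008, 8009, 8011, 9005, FP1530 and FP1532.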

Helicobacter pylori [2] = experiment: The lowest drug concentration that inhibited macroscopic colonial growth against Helicobacter pylori; value ranges from 6.25-25; assay type: functional; summary of the method: as §1
Cavia porcellus [3] = organism: Cavia porcellus; experiment: Inhibition of histamine stimulated chronotropic response in isolated guinea pig right atrium (1*10e-6 g/mL); assay type: functional, Cardiac atrium
Summary of the method: (§2)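 Guinea pig right atrial strip, under 0.3-0.6 g initial tension in Tyrode solution at 30 °C, gassed with 95% O₂-5% CO₂; beating rate recorded by transducer. Histamine hydrochloride (1 × 10^-6 g/mL) raised rate. Test compound (1 × 10^-6 g/mL) was added 30 min after histamine washout. Percent inhibition compares histamine-induced rate increases before and 30 min after dosing.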

Rattus norvegicus [4] = experiment: Inhibition of histamine stimulated gastric acid secretion in lumen perfused stomach of anesthetized rats (1 mg/kg iv); assay type: functional
Summary of the method: (§3)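 Male Sprague-Dawley rats (~250 g), fasted 24 h, anesthetized with urethane 1.25 g/kg ip. The opened stomach was lumen-perfused with saline, and the perfusate was titrated with 25 mM NaOH by autotitrator. Inhibition of histamine-stimulated acid output was measured after 1 mg/kg iv dosing; n = 2.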

Helicobacter pylori [5] = experiment: The lowest drug concentration that inhibited macroscopic colonial growth against Helicobacter pylori; value ranges from 0.39-0.78; assay type: functional; summary of the method: as §1
Bacteroides fragilis [6] = experiment: Antimicrobial activity was measured against B. fragilis range; Value ranges from 0.39-0.78; assay type: functional
Neisseria gonorrhoeae = experiment: Antimicrobial activity was measured against Neisseria gonorrhoeae organism; assay type: functional
Neisseria meningitidis = experiment: Antimicrobial activity was measured against Neisseria meningitidis organism.; assay type: functional
Helicobacter pylori [7] = experiment: The lowest drug concentration that inhibited macroscopic colonial growth against Helicobacter pylori; Value ranges from 1.56-25; assay type: functional; summary of the method: as §1
Campylobacter jejuni [8] = experiment: Antimicrobial activity was measured against Campylobacter jejuni organism; Value ranges from 0.78-100; assay type: functional
Clostridium perfringens [9] = experiment: Antimicrobial activity was measured against Clostridium perfringens organism; Value ranges from 0.78-3.13; assay type: functional
Clostridioides difficile [10] = experiment: Antimicrobial activity was measured against Clostridium difficile organism; Value ranges from 0.1-0.39; assay type: functional
Helicobacter pylori [11] = experiment: Determined the lowest drug concentration that inhibited macroscopic colonial growth against Helicobacter pylori.; assay type: functional; summary of the method: as §1
Clostridioides difficile [12] = experiment: Antimicrobial activity was measured against Clostridium difficile organism.; assay type: functional
Helicobacter pylori [13] = experiment: Antimicrobial activity was measured against Helicobacter pylori organism.; assay type: functional, organism-based; summary of the method: as §1
Clostridium perfringens [14] = experiment: Antimicrobial activity was measured against Clostridium perfringens organism.; assay type: functional
Campylobacter jejuni [15] = experiment: Antimicrobial activity was measured against Campylobacter jejuni organism.; assay type: functional
Bacteroides fragilis [16] = experiment: Antimicrobial activity was measured against Bacteroides fragilis; assay type: functional, organism-based
Helicobacter pylori [17] = experiment: The lowest drug concentration that inhibited macroscopic colonial growth against Helicobacter pylori; value ranges from 0.78-6.25; assay type: functional; summary of the method: as §1
Helicobacter pylori [18] = experiment: microbe, parasite or virus in culture
Helicobacter pylori [19] = experiment: The lowest drug concentration that inhibited macroscopic colonial growth against Helicobacter pylori;value ranges from 6.25-50; assay type: functional; summary of the method: as §1
Helicobacter pylori [20] = experiment: The lowest drug concentration that inhibited macroscopic colonial growth against Helicobacter pylori; value ranges from 12.5-100; assay type: functional; summary of the method: as §1
Cavia porcellus [21] = organism: Cavia porcellus; experiment: Inhibition of histamine stimulated chronotropic response in isolated guinea pig right atrium; assay type: functional, Cardiac atrium; summary of the method: as §2
Helicobacter pylori [22] = experiment: The lowest drug concentration that inhibited macroscopic colonial growth against Helicobacter pylori; Value ranges from 0.1-0.39; assay type: functional; summary of the method: as §1
Helicobacter pylori [23] = experiment: The lowest drug concentration that inhibited macroscopic colonial growth against Helicobacter pylori; value ranges from 3.13-50; assay type: functional; summary of the method: as §1
Helicobacter pylori [24] = experiment: The lowest drug concentration that inhibited macroscopic colonial growth against Helicobacter pylori; value ranges from 0.2-0.78; assay type: functional; summary of the method: as §1
Rattus norvegicus [25] = experiment: Inhibition of histamine stimulated gastric acid secretion in lumen perfused stomach of anesthetized rat (1 mg/kg iv); assay type: functional; summary of the method: as §3
Cavia porcellus [26] = organism: Cavia porcellus; experiment: Inhibition of histamine stimulated chronotropic response in isolated guinea pig right atrium (1x 10e-6 g/mL); assay type: functional, Cardiac atrium; summary of the method: as §2
Helicobacter pylori [27] = experiment: The lowest drug concentration that inhibited macroscopic colonial growth against Helicobacter pylori; value ranges from 0.0125-0.1; assay type: functional; summary of the method: as §1
Campylobacter jejuni [28] = experiment: Antimicrobial activity was measured against Campylobacter jejuni organism. range is between is(12.5-50).; assay type: functional
Helicobacter pylori [29] = experiment: The lowest drug concentration that inhibited macroscopic colonial growth against Helicobacter pylori; value ranges from 0.0030-0.05; assay type: functional; summary of the method: as §1
Bacteroides fragilis [30] = experiment: Antimicrobial activity was measured against Bacteroides fragilis organism.; assay type: functional

## C/N=C(\N)Nc1nc(-c2cccc(CNC(C)=O)c2)cs1
Helicobacter pylori [1]
  MIC: 14.4 µg/mL (≈ 47.5 µM)

## CC(=O)NCc1cccc(-c2csc(NC(=N)NCCC#N)n2)c1
Helicobacter pylori [2]
  MIC: 19.3 µg/mL (≈ 56.4 µM)

## CC(=O)NCc1cccc(-c2csc(NC(=N)NCCc3ccccn3)n2)c1
Cavia porcellus [3]
  Inhibition: 39%
Rattus norvegicus [4]
  Inhibition: 14%
Helicobacter pylori [5]
  MIC: 0.49 µg/mL (≈ 1.24 µM)

## Cc1ncc([N+](=O)[O-])n1CCO [METRONIDAZOLE]
Bacteroides fragilis [6]
  MIC: 0.59 µg/mL (≈ 3.45 µM)
Neisseria gonorrhoeae
  MIC: > 100 µg/mL
Neisseria meningitidis
  MIC: > 100 µg/mL
Helicobacter pylori [7]
  MIC: 5.4 µg/mL (≈ 31.6 µM)
Campylobacter jejuni [8]
  MIC: 30 µg/mL (≈ 175 µM)
Clostridium perfringens [9]
  MIC: 1.75 µg/mL (≈ 10.2 µM)
Clostridioides difficile [10]
  MIC: 0.2 µg/mL (≈ 1.17 µM)

## CC[C@H]1OC(=O)[C@H](C)[C@@H](O[C@H]2C[C@@](C)(OC)[C@@H](O)[C@H](C)O2)[C@H](C)[C@@H](O[C@@H]2O[C@H](C)C[C@H](N(C)C)[C@H]2O)[C@](C)(OC)C[C@@H](C)C(=O)[C@H](C)[C@@H](O)[C@]1(C)O [CLARITHROMYCIN]
Helicobacter pylori [11]
  MIC: 0.057 µg/mL (≈ 0.0762 µM)

## CC/N=C(\N)Nc1nc(-c2cccc(CNC(C)=O)c2)cs1
Helicobacter pylori [1]
  MIC: 3.6 µg/mL (≈ 11.3 µM)

## (2,5-Dihydroxy-4,7-dioxo-[1,3,2]dioxabismepan-5-yl)-acetic acid
Neisseria gonorrhoeae
  MIC: 4.7 µg/mL
Neisseria meningitidis
  MIC: 12.5 µg/mL
Clostridioides difficile [12]
  MIC: 50 µg/mL
Helicobacter pylori [13]
  MIC: 8.7 µg/mL
Clostridium perfringens [14]
  MIC: > 100 µg/mL
Campylobacter jejuni [15]
  MIC: 7.4 µg/mL
Bacteroides fragilis [16]
  MIC: 50 µg/mL
Helicobacter pylori [11]
  MIC: 18 µg/mL

## CC(=O)NCc1cccc(-c2csc(NC(=N)NCCOCc3ccccc3)n2)c1
Helicobacter pylori [17]
  MIC: 2.5 µg/mL (≈ 5.9 µM)

## CN/C(=N\CCSCc1nc[nH]c1C)NC#N [CIMETIDINE]
Cavia porcellus [3]
  Inhibition: 43%
Helicobacter pylori [18]
  MIC: 1130 µg/mL (≈ 4480 µM)
Rattus norvegicus [4]
  Inhibition: 53%

## CC(=O)NCc1cccc(-c2csc(NC(=N)NCCc3c[nH]cn3)n2)c1
Helicobacter pylori [19]
  MIC: 27 µg/mL (≈ 70.4 µM)

## CC(=O)NCc1cccc(-c2csc(N/C(N)=N/CCN(C)C)n2)c1
Helicobacter pylori [20]
  MIC: 57 µg/mL (≈ 158 µM)

## CCCC/N=C(\N)Nc1nc(-c2cccc(CNC(C)=O)c2)cs1
Cavia porcellus [21]
  Inhibition: 84%
Helicobacter pylori [22]
  MIC: 0.22 µg/mL (≈ 0.637 µM)
Rattus norvegicus [4]
  Inhibition: 74%

## CC(=O)NCc1cccc(-c2csc(NC(=N)NCCNC(=O)c3ccccc3)n2)c1
Helicobacter pylori [23]
  MIC: 23 µg/mL (≈ 52.7 µM)

## CC(=O)NCc1cccc(-c2csc(NC(=N)Nc3ccccc3)n2)c1
Cavia porcellus [3]
  Inhibition: 23%
Rattus norvegicus [4]
  Inhibition: 24%
Helicobacter pylori [24]
  MIC: 0.52 µg/mL (≈ 1.42 µM)

## CC(=O)NCc1cccc(-c2csc(NC(=N)NCCCc3ccccc3)n2)c1
Rattus norvegicus [25]
  Inhibition: 57%
Cavia porcellus [26]
  Inhibition: 35%
Helicobacter pylori [24]
  MIC: 0.39 µg/mL (≈ 0.957 µM)

## CC(=O)NCc1cccc(-c2csc(NC(=N)NCCc3ccccc3)n2)c1
Cavia porcellus [3]
  Inhibition: 65%
Helicobacter pylori [27]
  MIC: 0.037 µg/mL (≈ 0.094 µM)
Rattus norvegicus [4]
  Inhibition: 59%

## COc1ccccc1CC/N=C(\N)Nc1nc(-c2cccc(CNC(C)=O)c2)cs1
Cavia porcellus [3]
  Inhibition: 72%
Campylobacter jejuni [28]
  MIC: 20.5 µg/mL (≈ 48.4 µM)
Neisseria gonorrhoeae
  MIC: > 100 µg/mL
Neisseria meningitidis
  MIC: > 100 µg/mL
Clostridioides difficile [12]
  MIC: > 100 µg/mL
Clostridium perfringens [14]
  MIC: > 100 µg/mL
Helicobacter pylori [29]
  MIC: 0.017 µg/mL (≈ 0.0401 µM)
Bacteroides fragilis [30]
  MIC: > 100 µg/mL
Rattus norvegicus [4]
  Inhibition: 58%

## CC(=O)NCc1cccc(-c2csc(N=C(N)N)n2)c1
Helicobacter pylori [1]
  MIC: 16.5 µg/mL (≈ 57 µM)
